This note sets out measurements from ChEMBL document CHEMBL1926611, “Synthesis and biological evaluation of 4-[3-chloro-4-(3-fluorobenzyloxy)anilino]-6-(3-substituted-phenoxy)pyrimidines as dual EGFR/ErbB-2 kinase inhibitors” (Bioorg Med Chem, 2012).

Assay [1] deals with Epidermal growth factor receptor (Homo sapiens, UniProt P00533). Nature of the assay: Inhibition of human EGFR preincubated 2 hrs prior addition of ATP by HTRF assay. (In general: Time-resolved FRET reads energy transfer from a long-lived donor to a nearby acceptor.)
Chain of Epidermal growth factor receptor (P00533 whole entry): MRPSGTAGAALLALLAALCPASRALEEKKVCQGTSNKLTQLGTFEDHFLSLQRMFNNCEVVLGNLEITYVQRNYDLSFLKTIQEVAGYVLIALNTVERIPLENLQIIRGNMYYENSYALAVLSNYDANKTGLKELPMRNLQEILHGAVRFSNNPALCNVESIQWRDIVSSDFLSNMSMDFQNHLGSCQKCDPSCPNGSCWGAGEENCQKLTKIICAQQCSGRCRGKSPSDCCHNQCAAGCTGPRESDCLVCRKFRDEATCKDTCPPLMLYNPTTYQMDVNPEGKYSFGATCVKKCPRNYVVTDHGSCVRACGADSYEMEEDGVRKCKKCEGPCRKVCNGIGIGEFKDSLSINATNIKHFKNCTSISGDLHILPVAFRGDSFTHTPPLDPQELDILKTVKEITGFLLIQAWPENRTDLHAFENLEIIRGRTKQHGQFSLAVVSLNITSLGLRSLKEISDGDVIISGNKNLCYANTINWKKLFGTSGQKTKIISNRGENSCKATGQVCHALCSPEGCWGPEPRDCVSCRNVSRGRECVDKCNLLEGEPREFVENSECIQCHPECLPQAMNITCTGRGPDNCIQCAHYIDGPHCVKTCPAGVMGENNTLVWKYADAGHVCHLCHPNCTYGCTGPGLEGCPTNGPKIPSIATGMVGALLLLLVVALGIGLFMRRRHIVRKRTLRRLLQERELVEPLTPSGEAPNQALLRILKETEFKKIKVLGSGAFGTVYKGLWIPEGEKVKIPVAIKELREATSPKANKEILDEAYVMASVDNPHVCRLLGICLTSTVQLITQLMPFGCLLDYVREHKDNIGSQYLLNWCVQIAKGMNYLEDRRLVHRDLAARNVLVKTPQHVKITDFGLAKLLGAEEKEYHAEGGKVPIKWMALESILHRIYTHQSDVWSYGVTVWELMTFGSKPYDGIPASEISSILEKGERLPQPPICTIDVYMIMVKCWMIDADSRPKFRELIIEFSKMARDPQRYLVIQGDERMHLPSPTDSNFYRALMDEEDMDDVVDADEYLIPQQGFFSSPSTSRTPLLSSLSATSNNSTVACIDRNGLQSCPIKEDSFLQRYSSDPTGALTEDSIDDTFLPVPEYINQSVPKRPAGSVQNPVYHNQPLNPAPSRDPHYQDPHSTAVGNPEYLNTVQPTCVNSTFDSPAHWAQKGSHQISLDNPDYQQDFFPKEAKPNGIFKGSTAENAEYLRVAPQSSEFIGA
In assay [2] the target is Receptor tyrosine-protein kinase erbB-2 (Homo sapiens, UniProt P04626). The assay is described as follows: Inhibition of human ErbB2 preincubated for 2 hrs prior addition of ATP by HTRF assay. A digest of the protocol: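 Wild-type ErbB-2(676–1255) was used in an HTRF KinEASE-TK format. Kinase, substrate peptide and inhibitor were combined, and ATP started the reaction. Detection used Eu-cryptate anti-phosphotyrosine antibody plus XL665-streptavidin, with time-resolved FRET read after 320 excitation. The emission ratio across ten concentrations (0.01–10,000 nM, including no inhibitor) gave IC50, with duplicate reactions and ≥2 independent determinations.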
Chain of Receptor tyrosine-protein kinase erbB-2 (P04626 whole entry): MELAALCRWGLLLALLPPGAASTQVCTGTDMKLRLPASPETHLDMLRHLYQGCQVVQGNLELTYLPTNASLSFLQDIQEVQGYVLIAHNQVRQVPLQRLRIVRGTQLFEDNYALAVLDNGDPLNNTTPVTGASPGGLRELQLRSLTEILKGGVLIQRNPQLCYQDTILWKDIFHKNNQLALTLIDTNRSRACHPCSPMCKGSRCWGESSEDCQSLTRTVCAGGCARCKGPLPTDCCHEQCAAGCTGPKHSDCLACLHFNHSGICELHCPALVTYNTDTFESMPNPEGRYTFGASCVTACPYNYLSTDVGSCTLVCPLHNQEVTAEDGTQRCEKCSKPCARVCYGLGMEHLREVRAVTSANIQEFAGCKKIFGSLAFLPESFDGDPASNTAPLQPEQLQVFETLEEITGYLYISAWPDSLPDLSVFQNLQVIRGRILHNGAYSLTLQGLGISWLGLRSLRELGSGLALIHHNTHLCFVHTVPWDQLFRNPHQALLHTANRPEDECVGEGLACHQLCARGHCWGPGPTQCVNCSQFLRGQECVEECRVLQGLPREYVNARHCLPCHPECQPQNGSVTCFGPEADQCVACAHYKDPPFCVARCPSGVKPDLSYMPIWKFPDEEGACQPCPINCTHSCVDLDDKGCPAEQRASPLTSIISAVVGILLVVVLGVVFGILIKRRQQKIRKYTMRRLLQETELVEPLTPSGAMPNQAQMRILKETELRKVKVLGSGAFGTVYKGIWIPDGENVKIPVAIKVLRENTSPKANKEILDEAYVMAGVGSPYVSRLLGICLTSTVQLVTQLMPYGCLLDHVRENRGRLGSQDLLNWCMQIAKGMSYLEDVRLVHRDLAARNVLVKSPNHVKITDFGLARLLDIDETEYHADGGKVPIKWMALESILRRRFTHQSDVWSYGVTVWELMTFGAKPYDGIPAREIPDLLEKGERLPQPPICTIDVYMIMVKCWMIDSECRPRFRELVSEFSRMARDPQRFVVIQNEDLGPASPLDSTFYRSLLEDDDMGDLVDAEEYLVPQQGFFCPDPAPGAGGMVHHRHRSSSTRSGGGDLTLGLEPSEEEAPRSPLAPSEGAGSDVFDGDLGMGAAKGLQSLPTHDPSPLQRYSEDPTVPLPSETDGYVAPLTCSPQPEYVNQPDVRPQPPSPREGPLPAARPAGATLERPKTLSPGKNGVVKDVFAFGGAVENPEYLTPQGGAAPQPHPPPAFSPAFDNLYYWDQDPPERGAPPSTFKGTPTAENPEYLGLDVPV

The subject of another assay is A-431. The assay is described as follows: Cytotoxicity against human A431 cells overexpressing EGFR after 72 hrs by MTT assay. The conditions noted are these: A-431, 72 h. On the technique in general: Tetrazolium assays rely on reduction of a dye to a coloured formazan, in cell work by metabolically active cells.
The next assay deals with SK-OV-3. Nature of the assay: Cytotoxicity against human SKOV3 cells overexpressing ErbB2 after 72 hrs by MTT assay. To be noted: SK-OV-3, 72 h.

One may read the IC50 as the midpoint of a concentration-inhibition curve. Lower therefore signals greater potency in that assay.

In the case of `O=[N+]([O-])c1cccc(Oc2cc(Nc3ccc(OCc4cccc(F)c4)c(Cl)c3)ncn2)c1`, the IC50 in assay [1] was 1.2 µM; in assay [2], 2.42 µM; in the assay with A-431 it was 10.4 µM; in the assay with SK-OV-3 it was above 30 µM.

As for `Nc1cccc(Oc2cc(Nc3ccc(OCc4cccc(F)c4)c(Cl)c3)ncn2)c1`, the IC50 amounted to 0.473 µM in assay [1], 0.559 µM in assay [2], 8.92 µM in the assay on A-431 and 12.2 µM in the assay on SK-OV-3.

For `CC(=O)Nc1cccc(Oc2cc(Nc3ccc(OCc4cccc(F)c4)c(Cl)c3)ncn2)c1`, the IC50 stood at 0.108 µM in assay [1], 0.135 µM in assay [2], 12 µM in the assay with A-431 and 3.95 µM in the assay with SK-OV-3.

`C=CC(=O)Nc1cccc(Oc2cc(Nc3ccc(OCc4cccc(F)c4)c(Cl)c3)ncn2)c1`: the IC50 in assay [1] was 0.037 µM; in assay [2], 0.029 µM; in the assay on A-431, 3.25 µM; in the assay on SK-OV-3, 0.89 µM.

For the molecule `CCOC(=O)/C=C/C(=O)Nc1cccc(Oc2cc(Nc3ccc(OCc4cccc(F)c4)c(Cl)c3)ncn2)c1`, the concentration for half-maximal inhibition (IC50) in assay [1] was determined as 0.129 µM; in assay [2], 0.196 µM; in the assay with A-431 it was 7 µM; with SK-OV-3, 1.29 µM.

`CCOC(=O)CNc1cccc(Oc2cc(Nc3ccc(OCc4cccc(F)c4)c(Cl)c3)ncn2)c1`: the IC50 came out at 0.219 µM in assay [2] and 9.18 µM in the assay on SK-OV-3.

`N#CCC(=O)Nc1cccc(Oc2cc(Nc3ccc(OCc4cccc(F)c4)c(Cl)c3)ncn2)c1`: the IC50 in assay [1] stood at 0.048 µM; in assay [2], 0.038 µM; in the assay on A-431 it was 5.17 µM; in the assay with SK-OV-3 it was 8.42 µM.

As to `O=C(Nc1cccc(Oc2cc(Nc3ccc(OCc4cccc(F)c4)c(Cl)c3)ncn2)c1)c1ccc([N+](=O)[O-])cc1`, the IC50 is above 10 µM in assay [1], above 10 µM in assay [2], 6.72 µM in the assay on A-431 and 10.2 µM in the assay with SK-OV-3.

For the molecule `Nc1cc(Nc2cccc(Oc3cc(Nc4ccc(OCc5cccc(F)c5)c(Cl)c4)ncn3)c2)ncn1`, the IC50 in assay [1] was found to be 0.061 µM; in assay [2], 0.042 µM; in the assay with A-431 it was 4.24 µM; with SK-OV-3, 0.71 µM.

Turning to `Fc1cccc(COc2ccc(Nc3cc(Oc4cccc(NCc5ccccc5)c4)ncn3)cc2Cl)c1`, the IC50 in assay [1] is above 10 µM; in assay [2] it was above 10 µM; with A-431, 3.11 µM; in the assay on SK-OV-3 it was 17.9 µM.

With `O=C(/C=C/c1ccccc1)Nc1cccc(Oc2cc(Nc3ccc(OCc4cccc(F)c4)c(Cl)c3)ncn2)c1`, the IC50 in assay [1] is 1.67 µM; in assay [2], 3.74 µM; with A-431, 11.2 µM; in the assay with SK-OV-3, 20.7 µM.

As for `O=C(COc1ccccc1)Nc1cccc(Oc2cc(Nc3ccc(OCc4cccc(F)c4)c(Cl)c3)ncn2)c1`, the IC50 turned out to be 0.065 µM in assay [1], 0.079 µM in assay [2], 14.9 µM with A-431 and 9.1 µM with SK-OV-3.

`O=C(Cc1cc(F)c(F)cc1F)Nc1cccc(Oc2cc(Nc3ccc(OCc4cccc(F)c4)c(Cl)c3)ncn2)c1`: the IC50 turned out to be 0.627 µM in assay [1], 0.834 µM in assay [2], 9.29 µM in the assay with A-431 and 26.1 µM in the assay with SK-OV-3.

For `O=C(/C=C/c1ccc(F)cc1)Nc1cccc(Oc2cc(Nc3ccc(OCc4cccc(F)c4)c(Cl)c3)ncn2)c1`, the IC50 in assay [1] is 0.821 µM; in assay [2] it was 1.29 µM; with A-431, 18.1 µM; in the assay with SK-OV-3, above 30 µM.

Regarding `COc1ccc(/C=C/C(=O)Nc2cccc(Oc3cc(Nc4ccc(OCc5cccc(F)c5)c(Cl)c4)ncn3)c2)cc1OC`, the IC50 in assay [1] was 0.523 µM; in assay [2], 1.23 µM; with A-431 it was above 20 µM; with SK-OV-3, above 30 µM.

In the case of `O=C(COc1cc(F)c(F)c(F)c1)Nc1cccc(Oc2cc(Nc3ccc(OCc4cccc(F)c4)c(Cl)c3)ncn2)c1`, the IC50 in assay [1] is 0.721 µM; in assay [2], 2.14 µM; in the assay on A-431, 13.2 µM; with SK-OV-3 it was above 30 µM.

For `COc1ccc(OCC(=O)Nc2cccc(Oc3cc(Nc4ccc(OCc5cccc(F)c5)c(Cl)c4)ncn3)c2)cc1OC`, the IC50 in assay [1] is above 10 µM; in assay [2] it was above 10 µM; in the assay on A-431 it was 6.42 µM.

With `CS(=O)(=O)CCNCc1ccc(-c2ccc3ncnc(Nc4ccc(OCc5cccc(F)c5)c(Cl)c4)c3c2)o1` [LAPATINIB], the IC50 with SK-OV-3 came out at 2.99 µM.
